Data taken from ChEMBL document CHEMBL2203244, “Discovery and optimization of a series of 2-aminothiazole-oxazoles as potent phosphoinositide 3-kinase γ inhibitors” (Bioorg Med Chem Lett, 2012).
pIC50: −log10 of the molar value. Values after ≈ are worked out from the molar mass of the structure shown.

Tests used:
[1] = molecular target: T1, Phosphatidylinositol 4,5-bisphosphate 3-kinase catalytic subunit gamma isoform (Homo sapiens, UniProt P48736); experiment: Inhibition of human PI3Kgamma using phosphatidylinositol as substrate and [33gammaP]ATP after 2 hrs by scintillation counting
T1 sequence (P48736 whole entry, canonical isoform): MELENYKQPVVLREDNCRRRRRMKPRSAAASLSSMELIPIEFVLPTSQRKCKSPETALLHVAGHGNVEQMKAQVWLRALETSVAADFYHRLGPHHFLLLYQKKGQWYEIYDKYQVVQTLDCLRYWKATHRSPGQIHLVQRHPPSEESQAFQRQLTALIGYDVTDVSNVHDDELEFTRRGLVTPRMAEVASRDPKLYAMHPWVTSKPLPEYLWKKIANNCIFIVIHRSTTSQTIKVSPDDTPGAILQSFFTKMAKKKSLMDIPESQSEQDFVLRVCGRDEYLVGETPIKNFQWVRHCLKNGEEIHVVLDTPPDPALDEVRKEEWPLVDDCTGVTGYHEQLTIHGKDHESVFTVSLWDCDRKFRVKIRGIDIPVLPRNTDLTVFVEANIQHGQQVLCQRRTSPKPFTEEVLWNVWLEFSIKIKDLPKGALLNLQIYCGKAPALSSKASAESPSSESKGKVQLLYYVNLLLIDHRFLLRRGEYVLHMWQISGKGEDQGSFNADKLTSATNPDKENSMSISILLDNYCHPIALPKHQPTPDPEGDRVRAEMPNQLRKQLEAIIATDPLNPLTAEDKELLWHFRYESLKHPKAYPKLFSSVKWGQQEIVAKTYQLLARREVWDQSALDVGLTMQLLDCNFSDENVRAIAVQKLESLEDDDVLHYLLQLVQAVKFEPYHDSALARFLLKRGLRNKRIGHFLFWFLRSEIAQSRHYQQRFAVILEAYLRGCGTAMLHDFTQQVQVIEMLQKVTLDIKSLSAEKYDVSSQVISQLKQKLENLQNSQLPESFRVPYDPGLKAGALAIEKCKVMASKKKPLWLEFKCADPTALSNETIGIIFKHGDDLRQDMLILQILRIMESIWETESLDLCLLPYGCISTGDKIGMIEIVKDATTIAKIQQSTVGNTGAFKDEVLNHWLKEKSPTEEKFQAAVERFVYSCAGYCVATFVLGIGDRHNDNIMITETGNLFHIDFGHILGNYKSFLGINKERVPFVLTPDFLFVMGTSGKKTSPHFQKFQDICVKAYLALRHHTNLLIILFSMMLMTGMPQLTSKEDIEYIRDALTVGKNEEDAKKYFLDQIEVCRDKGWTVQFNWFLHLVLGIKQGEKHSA
How it was run: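 Recombinant human PI3Kγ (20 ng) incubated 2 h at 30 °C with test inhibitor or DMSO in 20 mM Tris–HCl pH 7.4, 5 mM MgCl2, 5 mM DTT, with ATP/[33P]ATP and PtdIns/PtdSer lipid vesicles as substrate. Reaction stopped with 25 mM EDTA. Product captured on phospholipid scintillant-coated plates, washed with PBS, and bound radioactivity counted by scintillation.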

[2] = molecular target: Phosphatidylinositol 4,5-bisphosphate 3-kinase catalytic subunit gamma isoform (Mus musculus, UniProt Q9JHG7); experiment: Inhibition of PI3Kgamma in mouse RAW264.7 cells assessed as inhibition of C5a-induced PKB/Akt phosphorylation incubated for 30 mins prior to C5a-induction measured after 5 mins by immunostaining method; format: cell-based
Sequence of Phosphatidylinositol 4,5-bisphosphate 3-kinase catalytic subunit gamma isoform (Mus musculus, UniProt Q9JHG7) (Q9JHG7 whole entry, canonical isoform): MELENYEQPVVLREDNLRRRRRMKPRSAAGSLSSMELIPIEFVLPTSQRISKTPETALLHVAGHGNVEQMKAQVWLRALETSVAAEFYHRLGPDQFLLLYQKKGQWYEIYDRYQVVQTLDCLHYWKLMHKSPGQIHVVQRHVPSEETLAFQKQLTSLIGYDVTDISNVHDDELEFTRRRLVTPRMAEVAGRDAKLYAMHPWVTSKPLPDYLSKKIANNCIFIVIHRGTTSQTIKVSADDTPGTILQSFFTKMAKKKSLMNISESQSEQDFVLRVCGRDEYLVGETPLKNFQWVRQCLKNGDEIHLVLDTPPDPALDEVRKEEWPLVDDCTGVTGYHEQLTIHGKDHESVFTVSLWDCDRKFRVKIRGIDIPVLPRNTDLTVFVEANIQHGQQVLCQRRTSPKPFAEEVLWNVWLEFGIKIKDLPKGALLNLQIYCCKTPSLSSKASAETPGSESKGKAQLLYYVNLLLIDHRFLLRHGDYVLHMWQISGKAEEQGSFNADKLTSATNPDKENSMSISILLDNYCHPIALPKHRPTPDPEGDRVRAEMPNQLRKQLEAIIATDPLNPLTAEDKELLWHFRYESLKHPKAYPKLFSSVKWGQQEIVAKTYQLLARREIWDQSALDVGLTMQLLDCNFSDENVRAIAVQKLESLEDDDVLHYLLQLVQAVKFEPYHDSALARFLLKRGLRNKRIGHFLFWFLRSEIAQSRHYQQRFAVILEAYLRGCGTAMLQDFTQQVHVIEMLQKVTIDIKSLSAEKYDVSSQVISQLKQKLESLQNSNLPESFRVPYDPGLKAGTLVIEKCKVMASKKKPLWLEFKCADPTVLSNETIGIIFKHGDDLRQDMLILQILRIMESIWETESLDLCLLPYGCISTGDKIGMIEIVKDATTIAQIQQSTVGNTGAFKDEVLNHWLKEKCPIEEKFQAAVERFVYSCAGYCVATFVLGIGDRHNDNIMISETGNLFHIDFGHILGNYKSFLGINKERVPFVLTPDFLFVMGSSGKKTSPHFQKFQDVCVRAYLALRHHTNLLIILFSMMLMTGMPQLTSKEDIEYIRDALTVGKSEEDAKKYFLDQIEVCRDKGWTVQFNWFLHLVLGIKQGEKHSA
How it was run: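 Raw264.7 murine macrophage-like cells seeded at 8 × 10⁶ per well, grown 24 h, switched to serum-free 0.1% BSA medium for 3 h at 37 °C. Pretreated with or without a range of inhibitor concentrations for 30 min, then stimulated with 5 nM C5a for 5 min at 37 °C. PKB/Akt phosphorylation scored as the cellular read-out.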

[3] = molecular target: T1, Phosphatidylinositol 4,5-bisphosphate 3-kinase catalytic subunit gamma isoform
[4] = molecular target: Phosphatidylinositol 4,5-bisphosphate 3-kinase catalytic subunit alpha isoform (Homo sapiens, UniProt P42336); experiment: Inhibition of human PI3Kalpha using phosphatidylinositol as substrate and [33gammaP]ATP after 2 hrs by scintillation counting
Sequence of Phosphatidylinositol 4,5-bisphosphate 3-kinase catalytic subunit alpha isoform (P42336 whole entry, canonical isoform): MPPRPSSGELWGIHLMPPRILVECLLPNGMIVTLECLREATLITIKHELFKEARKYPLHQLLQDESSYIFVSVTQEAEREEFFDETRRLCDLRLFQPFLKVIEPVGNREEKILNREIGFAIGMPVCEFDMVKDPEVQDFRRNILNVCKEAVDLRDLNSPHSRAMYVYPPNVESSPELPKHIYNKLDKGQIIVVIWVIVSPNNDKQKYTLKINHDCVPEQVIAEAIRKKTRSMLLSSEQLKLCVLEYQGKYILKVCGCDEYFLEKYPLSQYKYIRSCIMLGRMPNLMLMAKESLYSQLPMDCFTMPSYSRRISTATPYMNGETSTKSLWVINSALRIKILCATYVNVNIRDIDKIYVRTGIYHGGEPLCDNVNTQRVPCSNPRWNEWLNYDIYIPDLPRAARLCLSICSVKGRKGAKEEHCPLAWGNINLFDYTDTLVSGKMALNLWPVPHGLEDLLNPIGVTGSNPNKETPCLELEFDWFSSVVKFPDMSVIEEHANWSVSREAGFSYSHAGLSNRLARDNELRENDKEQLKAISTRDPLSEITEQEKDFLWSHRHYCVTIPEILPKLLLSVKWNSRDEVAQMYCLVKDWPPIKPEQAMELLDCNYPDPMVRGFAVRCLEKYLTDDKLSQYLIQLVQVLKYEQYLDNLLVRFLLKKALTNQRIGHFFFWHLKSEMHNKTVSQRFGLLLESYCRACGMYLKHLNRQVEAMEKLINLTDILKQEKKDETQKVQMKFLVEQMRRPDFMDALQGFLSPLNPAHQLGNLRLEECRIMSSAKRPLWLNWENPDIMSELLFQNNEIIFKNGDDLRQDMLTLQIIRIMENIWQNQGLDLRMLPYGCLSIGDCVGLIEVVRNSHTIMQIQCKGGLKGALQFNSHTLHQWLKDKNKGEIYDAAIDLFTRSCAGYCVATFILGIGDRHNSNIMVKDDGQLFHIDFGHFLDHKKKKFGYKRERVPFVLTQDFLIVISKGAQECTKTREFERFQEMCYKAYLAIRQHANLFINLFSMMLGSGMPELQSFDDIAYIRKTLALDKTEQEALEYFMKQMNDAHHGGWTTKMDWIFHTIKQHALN
How it was run: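 Recombinant human PI3Kα (20 ng) incubated 2 h at 30 °C in 20 mM Tris–HCl pH 7.4, 5 mM MgCl₂, 5 mM DTT with unlabelled ATP plus [γ-³³P]ATP and lipid vesicles of PtdIns and 25 µM PtdSer (final), with inhibitor or DMSO. Stopped with 25 mM EDTA, captured on phospholipid scintillant-coated plate, PBS-washed, bound counts per second read.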

[5] = species: Homo sapiens; experiment: Selectivity ratio of IC50 for human PI3Kalpha to IC50 for human PI3Kgamma
How it was run: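 Human PI3Kα and PI3Kγ (20 ng each) assayed by the same radiometric lipid-kinase procedure: 2 h at 30 °C, pH 7.4 Tris buffer with MgCl2 and DTT, [33P]ATP and PtdIns/PtdSer vesicles, stopped with EDTA, captured on scintillant-coated plates and counted. Ratio taken as the PI3Kα IC50 divided by the PI3Kγ IC50.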

[6] = Permeability of the compound at pH 6.2 by PAMPA assay; format: ADME; conditions: read-out: permeability
How it was run: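 PAMPA membrane permeability measured at pH 6.2, reported as Pe in cm/s.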

[7] = Aqueous solubility of the compound; format: physicochemical; conditions: water (aqueous)
How it was run: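 Solubility determined in water.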

Compound	pIC50 [1]	pIC50 [2]	pIC50 [3]	pIC50 [4]	Ratio IC50 [5]	Papp [6] [×10⁻⁶ cm/s]	solubility [7] [µg/mL]
CC(=O)Nc1nc(C)c(-c2cnc(Nc3ccc(Cl)cc3)o2)s1	6.46	–	–	–	–	–	–
CC(=O)Nc1nc(C)c(-c2cnc(Cc3cccc(C(=O)O)c3)o2)s1	6.65	< 5.00	–	–	–	–	–
CC(=O)Nc1nc(C)c(-c2cnc(Oc3cccnc3)o2)s1	6.93	5.78	–	–	–	–	–
CC(=O)Nc1nc(C)c(-c2csc(Nc3cccc(C(=O)O)c3)n2)s1	–	–	8.30	–	–	–	–
CC(=O)Nc1nc(C)c(-c2cnc(N(C)C)o2)s1	7.34	5.91	–	–	–	–	–
CC(=O)Nc1nc(C)c(-c2cnc(C)o2)s1	6.74	–	–	–	–	–	–
CC(=O)Nc1nc(C)c(-c2cnc(CO)o2)s1	6.79	–	–	–	–	–	–
CC(=O)Nc1nc(C)c(-c2cnc(N3CCOCC3)o2)s1	7.62	6.22	–	–	–	–	–
CC(=O)Nc1nc(C)c(-c2cnc(C(C)(C)O)o2)s1	7.60	6.43	–	–	–	–	–
CC(=O)Nc1nc(C)c(-c2cnc(Cc3cccnc3)o2)s1	7.02	–	–	–	–	–	–
COc1ncc(-c2sc(NC(C)=O)nc2C)o1	6.60	–	–	–	–	–	–
CSc1ncc(-c2sc(NC(C)=O)nc2C)o1	7.66	6.49	–	–	–	–	–
CC(=O)Nc1nc(C)c(-c2cnc(Nc3ccc(Cl)nc3)o2)s1	7.62	5.98	–	–	–	–	–

More lines, now with the values ahead:

pIC50 [1]	pIC50 [2]	pIC50 [3]	pIC50 [4]	Ratio IC50 [5]	Papp [6] [×10⁻⁶ cm/s]	solubility [7] [µg/mL]	Compound
7.92	6.65	–	6.71	16	–	–	CC(=O)Nc1nc(C)c(-c2cnc(S(C)(=O)=O)o2)s1
7.92	< 5.00	–	6.48	27	1.4	–	CC(=O)Nc1nc(C)c(-c2cnc(Nc3cccc(C(=O)O)c3)o2)s1
8.52	6.95	–	7.82	5	88.4	35.2 (≈ 126 µM)	CC(=O)Nc1nc(C)c(-c2cnc(C(C)(C)C)o2)s1
8.52	7.23	–	7.34	15	77.3	0.39 (≈ 1.3 µM)	CC(=O)Nc1nc(C)c(-c2cnc(-c3cccnc3)o2)s1
7.92	6.37	–	6.99	9	–	–	CC(=O)Nc1nc(C)c(-c2cnc(Nc3cccnc3)o2)s1
7.85	6.63	–	–	–	–	–	CC(=O)Nc1nc(C)c(-c2cnc(N3CCCC(O)C3)o2)s1 (stereo not given)
8.00	7.06	–	7.37	4	–	–	CC(=O)Nc1nc(C)c(-c2cnc(CC(F)(F)F)o2)s1
7.80	6.55	–	6.95	7	–	–	CC(=O)Nc1nc(C)c(-c2cnc(Sc3cccnc3)o2)s1
